Reference: ChEMBL document CHEMBL1142193, “Dual targeting of GyrB and ParE by a novel aminobenzimidazole class of antibacterial compounds” (2007)
Values after ≈ are worked out from the molar mass of the structure shown. Active and inactive are the calls of the source. No cut-off for these calls is given here.

Experiments:
Assay type in all cases: functional
Staphylococcus aureus [1] = assay: Antibacterial activity against Staphylococcus aureus ATCC 29213 without plasmid
Staphylococcus aureus [2] = assay: Antibacterial activity against Staphylococcus aureus ATCC 29213 carrying plasmid expressing wild type GyrB
Staphylococcus aureus [3] = assay: Antibacterial activity against Staphylococcus aureus ATCC 29213 carrying plasmid expressing GyrB T173N mutant
Staphylococcus aureus [4] = assay: Antibacterial activity against Staphylococcus aureus ATCC 29213 carrying plasmid expressing GyrB T173I mutant
Staphylococcus aureus [5] = assay: Antibacterial activity against Staphylococcus aureus ATCC 29213 carrying plasmid expressing GyrB R144I mutant
Staphylococcus aureus [6] = assay: Antibacterial activity against Staphylococcus aureus ATCC 29213 with GyrB T173N mutation without plasmid
Staphylococcus aureus [7] = assay: Antibacterial activity against Staphylococcus aureus ATCC 29213 with GyrB T173I mutation without plasmid
Staphylococcus aureus [8] = assay: Antibacterial activity against Staphylococcus aureus ATCC 29213 with GyrB R144I mutation without plasmid
Staphylococcus aureus [9] = assay: Antibacterial activity against Staphylococcus aureus ATCC 29213 after 18 to 20 hrs
Outline: (§1)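 MICs followed CLSI guidelines. Strains were grown overnight at 35°C on solid medium. Inocula were prepared with a Prompt system. Compounds were serially diluted twofold in 100% DMSO at 200x and diluted 1:200 into medium, for a final 0.5% DMSO. Plates were incubated at 35°C for 18 to 20 h and read visually. A twofold MIC variation was taken as assay error.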

Staphylococcus aureus [10] = assay: Antibacterial activity against Staphylococcus aureus ATCC 29213 with GyrB T173N mutation after 18 to 20 hrs; outline: as §1
Staphylococcus aureus [11] = assay: Antibacterial activity against Staphylococcus aureus ATCC 29213 with GyrB T173I mutation after 18 to 20 hrs; outline: as §1
Staphylococcus aureus [12] = assay: Antibacterial activity against novobiocin-resistant Staphylococcus aureus ATCC 29213 with GyrB R144I mutation after 18 to 20 hrs; outline: as §1
Staphylococcus aureus [13] = assay: Antibacterial activity against Staphylococcus aureus ATCC 29213 with GyrB T173N and GrlB T166A mutation after 18 to 20 hrs; outline: as §1
Staphylococcus aureus [14] = assay: Antibacterial activity against Staphylococcus aureus ATCC 29213 with GyrB T173I and GrlB T166A mutation after 18 to 20 hrs; outline: as §1
Streptococcus pneumoniae [15] = assay: Antibacterial activity against Streptococcus pneumoniae ATCC BAA-255 after 18 to 20 hrs; outline: as §1
Streptococcus pneumoniae [16] = assay: Antibacterial activity against novobiocin-resistant Streptococcus pneumoniae ATCC BAA-255 with GyrB S127L mutation after 18 to 20 hrs; outline: as §1
Streptococcus pneumoniae [17] = assay: Antibacterial activity against Streptococcus pneumoniae ATCC BAA-255 with ParE T172A mutation after 18 to 20 hrs; outline: as §1
Streptococcus pneumoniae [18] = assay: Antibacterial activity against Streptococcus pneumoniae ATCC BAA-255 with ParE T172I mutation after 18 to 20 hrs; outline: as §1
Streptococcus pneumoniae [19] = assay: Antibacterial activity against Streptococcus pneumoniae ATCC BAA-255 with GyrB T172A and ParE T172A mutation after 18 to 20 hrs; outline: as §1
Enterococcus faecalis [20] = assay: Antibacterial activity against Enterococcus faecalis ATCC 29212 after 18 to 20 hrs; outline: as §1
Enterococcus faecalis [21] = assay: Antibacterial activity against Enterococcus faecalis ATCC 29212 with ParE T169A mutation after 18 to 20 hrs; outline: as §1
Enterococcus faecalis [22] = assay: Antibacterial activity against Enterococcus faecalis ATCC 29212 with GyrB T167A mutation after 18 to 20 hrs; outline: as §1
Enterococcus faecalis [23] = assay: Antibacterial activity against Enterococcus faecalis ATCC 29212 with GyrB T167I mutation after 18 to 20 hrs; outline: as §1
Enterococcus faecalis [24] = assay: Antibacterial activity against Enterococcus faecalis ATCC 29212 with GyrB T167I and ParE T169A mutation after 18 to 20 hrs; outline: as §1
Enterococcus faecalis [25] = assay: Antibacterial activity against Enterococcus faecalis ATCC 29212 with GyrB T167A and ParE T169A mutation after 18 to 20 hrs; outline: as §1
Haemophilus influenzae [26] = assay: Antibacterial activity against Haemophilus influenzae ATCC 51907 after 18 to 20 hrs; outline: as §1
Haemophilus influenzae [27] = assay: Antibacterial activity against novobiocin-resistant Haemophilus influenzae ATCC 51907 with GyrB R140C mutation after 18 to 20 hrs; outline: as §1
Haemophilus influenzae [28] = assay: Antibacterial activity against novobiocin-resistant Haemophilus influenzae ATCC 51907 with GyrB R140H mutation after 18 to 20 hrs; outline: as §1
Haemophilus influenzae [29] = assay: Antibacterial activity against novobiocin-resistant Haemophilus influenzae ATCC 51907 with GyrB R140L mutation after 18 to 20 hrs; outline: as §1
Haemophilus influenzae [30] = assay: Antibacterial activity against Haemophilus influenzae ATCC 51907 with GyrB T169I mutation after 18 to 20 hrs; outline: as §1
Staphylococcus aureus [31] = assay: Inhibition of DNA synthesis in Staphylococcus aureus ATCC 29213 assessed as [3H]thymidine incorporation
Outline: (§2)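 Log-phase cells exposed in duplicate to compound at 5x MIC; labelled-precursor uptake measured over 15 min, stopped with 10% trichloroacetic acid. Incorporation expressed as percent of untreated control (taken as 100%).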

Staphylococcus aureus [32] = assay: Inhibition of RNA synthesis in Staphylococcus aureus ATCC 29213 assessed as [3H]uridine incorporation; outline: as §2
Staphylococcus aureus [33] = assay: Inhibition of protein synthesis in Staphylococcus aureus ATCC 29213 assessed as [3H]aminoacid incorporation

Row | Compound | MIC (Staphylococcus aureus [1]) [µg/mL] | MIC (Staphylococcus aureus [2]) [µg/mL] | MIC (Staphylococcus aureus [3]) [µg/mL] | MIC (Staphylococcus aureus [4]) [µg/mL] | MIC (Staphylococcus aureus [5]) [µg/mL] | MIC (Staphylococcus aureus [6]) [µg/mL] | MIC (Staphylococcus aureus [7]) [µg/mL] | MIC (Staphylococcus aureus [8]) [µg/mL] | MIC (Staphylococcus aureus [9]) [µg/mL] | MIC (Staphylococcus aureus [10]) [µg/mL] | MIC (Staphylococcus aureus [11]) [µg/mL] | MIC (Staphylococcus aureus [12]) [µg/mL] | MIC (Staphylococcus aureus [13]) [µg/mL] | MIC (Staphylococcus aureus [14]) [µg/mL] | MIC (Streptococcus pneumoniae [16]) [µg/mL] | MIC (Streptococcus pneumoniae [17]) [µg/mL] | MIC (Streptococcus pneumoniae [19]) [µg/mL] | MIC (Enterococcus faecalis [20]) [µg/mL] | MIC (Enterococcus faecalis [21]) [µg/mL] | MIC (Enterococcus faecalis [22]) [µg/mL] | also measured
1 | CO[C@@H]1[C@@H](OC(N)=O)[C@@H](O)[C@H](Oc2ccc3c(O)c(NC(=O)c4ccc(O)c(CC=C(C)C)c4)c(=O)oc3c2C)OC1(C)C [NOVOBIOCIN] | 0.13 (≈ 0.212 µM) | 0.13 (≈ 0.212 µM) | 0.13 (≈ 0.212 µM) | 0.5 (≈ 0.816 µM) | 8 (≈ 13.1 µM) | 0.25 (≈ 0.408 µM) | 2 (≈ 3.26 µM) | 8 (≈ 13.1 µM) | 0.13 (≈ 0.212 µM) | 0.25 (≈ 0.408 µM) | 1 (≈ 1.63 µM) | 8 (≈ 13.1 µM) | 0.25 (≈ 0.408 µM) | 2 (≈ 3.26 µM) | 8 (≈ 13.1 µM) | 0.5 (≈ 0.816 µM) | 4 (≈ 6.53 µM) | 8 (≈ 13.1 µM) | 8 (≈ 13.1 µM) | 16 (≈ 26.1 µM) | MIC (Streptococcus pneumoniae [15]): 0.5 µg/mL (≈ 0.816 µM); MIC (Streptococcus pneumoniae [18]): 0.5 µg/mL (≈ 0.816 µM); MIC (Enterococcus faecalis [23]): 32 µg/mL (≈ 52.2 µM); MIC (Enterococcus faecalis [24]): 16 µg/mL (≈ 26.1 µM); MIC (Enterococcus faecalis [25]): 16 µg/mL (≈ 26.1 µM); MIC (Haemophilus influenzae [26]): 0.064 µg/mL (≈ 0.104 µM); MIC (Haemophilus influenzae [27]): 8 µg/mL (≈ 13.1 µM); MIC (Haemophilus influenzae [28]): 4 µg/mL (≈ 6.53 µM); MIC (Haemophilus influenzae [29]): 4 µg/mL (≈ 6.53 µM); MIC (Haemophilus influenzae [30]): 0.25 µg/mL (≈ 0.408 µM)
2 | O=C(O)c1cn(C2CC2)c2cc(N3CCNCC3)c(F)cc2c1=O [CIPROFLOXACIN] | 0.25 (≈ 0.754 µM) | 0.25 (≈ 0.754 µM) | 0.25 (≈ 0.754 µM) | 0.25 (≈ 0.754 µM) | 0.25 (≈ 0.754 µM) | 0.25 (≈ 0.754 µM) | 0.25 (≈ 0.754 µM) | 0.25 (≈ 0.754 µM) | 0.25 (≈ 0.754 µM) | 0.25 (≈ 0.754 µM) | 0.25 (≈ 0.754 µM) | 0.25 (≈ 0.754 µM) | 0.25 (≈ 0.754 µM) | 0.25 (≈ 0.754 µM) | 0.25 (≈ 0.754 µM) | 0.25 (≈ 0.754 µM) | 0.25 (≈ 0.754 µM) | 1 (≈ 3.02 µM) | 1 (≈ 3.02 µM) | 0.5 (≈ 1.51 µM) | Activity (Staphylococcus aureus [31]): Active; Activity (Staphylococcus aureus [32]): inactive; Activity (Staphylococcus aureus [33]): inactive; MIC (Enterococcus faecalis [23]): 1 µg/mL (≈ 3.02 µM); MIC (Enterococcus faecalis [24]): 0.5 µg/mL (≈ 1.51 µM); MIC (Enterococcus faecalis [25]): 0.5 µg/mL (≈ 1.51 µM); MIC (Haemophilus influenzae [26]): 0.004 µg/mL (≈ 0.0121 µM); MIC (Haemophilus influenzae [27]): 0.004 µg/mL (≈ 0.0121 µM); MIC (Haemophilus influenzae [28]): 0.004 µg/mL (≈ 0.0121 µM); MIC (Haemophilus influenzae [29]): 0.004 µg/mL (≈ 0.0121 µM); MIC (Haemophilus influenzae [30]): 0.004 µg/mL (≈ 0.0121 µM)
